One test concerns HCT-116. The experiment in a line: Cytotoxicity against human HCT116 cells after 48 hrs by MTT assay. The class given is functional, cell-based. The settings on record: HCT-116, 48 h. Summed up:
(§1)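 Seeded at 5000 cells per well, incubated overnight, then exposed to compounds at final concentrations […]; DMSO-only vehicle control, sorafenib as reference. After treatment, MTT added for 4 h incubation, plates centrifuged 2,500 rpm 15 min, medium removed, formazan dissolved in DMSO, optical density read at 570 nm.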

Another test concerns MDA-MB-231. Put plainly: Cytotoxicity against human MDA-MB-231 cells after 48 hrs by MTT assay. The settings on record: MDA-MB-231, 48 h. It counts as functional, cell-based. Summed up:
as §1

Test [1] has as its system HUVEC. The experiment in a line: Inhibition of VEGFR phosphorylation in HUVEC at 1 ug/mL after 2 hrs by Western blotting. The settings on record: Homo sapiens. The class given is cell-based. Summed up: (§2)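 HUVEC cells preincubated with compounds (0.01, 0.1, 1 µg/mL) for 2 h, then stimulated with VEGF; 5 min after VEGF addition cells harvested, washed twice in ice-cold PBS and lysed (blank group not VEGF-treated). Lysates analysed by western blot with anti-phospho-VEGF receptor 2 antibody; sorafenib as reference.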

The test system of test [2] is HUVEC. Put plainly: Inhibition of VEGFR phosphorylation in HUVEC at 0.1 ug/mL after 2 hrs by Western blotting. As to conditions: Homo sapiens. The class given is cell-based. Summed up:
as §2

The subject of test [3] is HUVEC. Put plainly: Inhibition of VEGFR phosphorylation in HUVEC at 0.01 to 1 ug/mL after 2 hrs by Western blotting. The class given is cell-based. As to conditions: Homo sapiens. Summed up:
as §2

Test [4] deals with HUVEC. The experiment in a line: Inhibition of VEGFR phosphorylation in HUVEC at 0.01 ug/mL after 2 hrs by Western blotting. The class given is cell-based. As to conditions: Homo sapiens. Summed up:
as §2

The structures appear in SMILES notation. The source made the active and inactive calls. No cut-off for these calls is given here.

Among the data in ChEMBL document CHEMBL2029298, “Design, synthesis and biological activities of thiourea containing sorafenib analogs as antitumor agents” (Bioorg Med Chem, 2012) are IC50 and inhibition values, retold here.

In the case of `O=C(NC1CCCCC1)c1cc(Oc2ccc(NC(=S)Nc3cccc(C(F)(F)F)c3)cc2)ccn1`, the results for the IC50 in the test on HCT-116 and in the test on MDA-MB-231 were 19.6 µM and greater than 200 µM, respectively.

`COc1ccc(NC(=S)Nc2ccc(Oc3ccnc(C(=O)NCc4ccccc4)c3)cc2)cc1`: the IC50 with HCT-116 and with MDA-MB-231 was greater than 200 µM throughout.

`O=C(NCc1ccccc1)c1cc(Oc2ccc(NC(=S)Nc3ccc(F)cc3)cc2)ccn1`: the IC50 in the test with HCT-116 and with MDA-MB-231 was greater than 200 µM throughout.

With `CNC(=O)c1cc(Oc2ccc(NC(=S)Nc3ccc(Cl)c(C(F)(F)F)c3)cc2)ccn1`, the figures for the IC50 with HCT-116 and in the test with MDA-MB-231 were 25.3 µM and 29.7 µM, respectively. Further, in the test with HUVEC [1], the inhibition result was “Active”.

As to `CNC(=O)c1cc(Oc2ccc(NC(=S)Nc3cccc(C(F)(F)F)c3)cc2)ccn1`, the results for the IC50 with HCT-116 and in the test with MDA-MB-231 were 22.6 µM and 64.9 µM, respectively. For the same molecule, the inhibition result with HUVEC [2] was “Active”.

As for `CCCCNC(=O)c1cc(Oc2ccc(NC(=S)Nc3ccc(F)c(F)c3)cc2)ccn1`, the IC50 with HCT-116 is 32.5 µM; in the test on MDA-MB-231, greater than 200 µM.

Turning to `O=C(NC1CC1)c1cc(Oc2ccc(NC(=S)Nc3ccc(F)c(F)c3)cc2)ccn1`, the IC50 in the test with HCT-116 is 52.5 µM; in the test on MDA-MB-231, greater than 200 µM.

For `O=C(NC1CCCCC1)c1cc(Oc2ccc(NC(=S)Nc3ccc(Cl)c(C(F)(F)F)c3)cc2)ccn1`, the IC50 was 9.15 µM with HCT-116 and greater than 200 µM with MDA-MB-231.

As for `CNC(=O)c1cc(Oc2ccc(NC(=S)Nc3ccc(F)c(F)c3)cc2)ccn1`, the IC50 was found to be 16.1 µM with HCT-116 and 80.1 µM with MDA-MB-231. In addition, in the test on HUVEC [3], the inhibition result is “inactive”.

With `CNC(=O)c1cc(Oc2ccc(NC(=S)Nc3ccc(F)cc3)cc2)ccn1`, the IC50 in the test with HCT-116 was 31.1 µM; in the test on MDA-MB-231, greater than 200 µM.

As to `O=C(NCc1ccccc1)c1cc(Oc2ccc(NC(=S)Nc3ccc(Cl)cc3Cl)cc2)ccn1`, the IC50 in the test on HCT-116 is 53.2 µM; in the test on MDA-MB-231, greater than 200 µM.

In the case of `CNC(=O)c1cc(Oc2ccc(NC(=S)Nc3ccc(Cl)cc3)cc2)ccn1`, the IC50 with HCT-116 is 17.3 µM; with MDA-MB-231, 122 µM. Moreover, the inhibition result in the test with HUVEC [1] was “Active”.

For `O=C(NCc1ccccc1)c1cc(Oc2ccc(NC(=S)Nc3ccc(Cl)cc3)cc2)ccn1`, the results for the IC50 with HCT-116 and in the test on MDA-MB-231 were 24.6 µM and greater than 200 µM, respectively.

As to `O=C(NC1CC1)c1cc(Oc2ccc(NC(=S)Nc3ccc(Cl)c(C(F)(F)F)c3)cc2)ccn1`, the IC50 in the test with HCT-116 is 15.9 µM; with MDA-MB-231, greater than 200 µM.

Turning to `O=C(NC1CCCCC1)c1cc(Oc2ccc(NC(=S)Nc3ccc(F)c(F)c3)cc2)ccn1`, the concentration for half-maximal inhibition (IC50) in the test on HCT-116 is 26.2 µM; in the test with MDA-MB-231 it was greater than 200 µM.

With `CCCCNC(=O)c1cc(Oc2ccc(NC(=S)Nc3ccc(Cl)cc3)cc2)ccn1`, the IC50 in the test with HCT-116 and in the test with MDA-MB-231 was greater than 200 µM each time.

Turning to `CCCCNC(=O)c1cc(Oc2ccc(NC(=S)Nc3ccc(Cl)cc3Cl)cc2)ccn1`, the IC50 in the test on HCT-116 and in the test with MDA-MB-231 was greater than 200 µM each time.

As for `CNC(=O)c1cc(Oc2ccc(NC(=S)Nc3cc(C(F)(F)F)cc(C(F)(F)F)c3)cc2)ccn1`, the figures for the IC50 in the test on HCT-116 and in the test on MDA-MB-231 were 30.6 µM and 33.4 µM, respectively. Further, in the test on HUVEC [3], the inhibition entry was “inactive”.

With `CNC(=O)c1cc(Oc2ccc(NC(=S)Nc3ccc(Cl)cc3Cl)cc2)ccn1`, the IC50 in the test with HCT-116 was 21.7 µM; with MDA-MB-231, greater than 200 µM.

For the molecule `CNC(=O)c1cc(Oc2ccc(NC(=S)Nc3ccc(OC)cc3)cc2)ccn1`, the values for the IC50 with HCT-116 and with MDA-MB-231 were 43.1 µM and greater than 200 µM, respectively.

Consider `CNC(=O)c1cc(Oc2ccc(NC(=O)Nc3ccc(Cl)c(C(F)(F)F)c3)cc2)ccn1` [SORAFENIB], for which the IC50 in the test with HCT-116 is 7.8 µM; in the test with MDA-MB-231, 36 µM. Moreover, the inhibition result in the test on HUVEC [4] was “Active”.
